Broadly, the IC50 is the concentration at which inhibition is half-maximal. Low values mean higher potency, high ones lower potency. For orientation: GI50 means the concentration at which growth is held to half of that of the control. Low readings indicate more potent growth inhibition, high ones less potent growth inhibition.

Assay [1] has as its target Hypoxia-inducible factor 1-alpha (Homo sapiens, UniProt Q16665). Kind of assay: Inhibition of hypoxia-induced HIF1alpha activation in human HeLa cells after 12 hrs by HRE-luciferase reporter gene assay. The format is cell-based. In a few lines: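 HeLa cells stably carrying HRE(×5)-luciferase reporter, incubated 12 h with or without drug under hypoxic conditions. Supernatant removed, then luciferase assay. IC50 is concentration halving relative light units, read from semi-logarithmic dose–response plots; mean ± SD of triplicates.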

The test system of another assay is HeLa. Kind of assay: Growth inhibition of human HeLa cells after 48 hrs by MTT assay. The format is functional. In a few lines:
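HeLa cells exposed 48 h under normoxia to 100 nM–100 μM compound; viable cells measured by MTT. GI50 read from semi-logarithmic dose–response plots; mean ± SD of triplicate samples.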
(In general: Tetrazolium dyes change colour on reduction, which living cells bring about.)

Sequence of Hypoxia-inducible factor 1-alpha (Q16665 whole entry): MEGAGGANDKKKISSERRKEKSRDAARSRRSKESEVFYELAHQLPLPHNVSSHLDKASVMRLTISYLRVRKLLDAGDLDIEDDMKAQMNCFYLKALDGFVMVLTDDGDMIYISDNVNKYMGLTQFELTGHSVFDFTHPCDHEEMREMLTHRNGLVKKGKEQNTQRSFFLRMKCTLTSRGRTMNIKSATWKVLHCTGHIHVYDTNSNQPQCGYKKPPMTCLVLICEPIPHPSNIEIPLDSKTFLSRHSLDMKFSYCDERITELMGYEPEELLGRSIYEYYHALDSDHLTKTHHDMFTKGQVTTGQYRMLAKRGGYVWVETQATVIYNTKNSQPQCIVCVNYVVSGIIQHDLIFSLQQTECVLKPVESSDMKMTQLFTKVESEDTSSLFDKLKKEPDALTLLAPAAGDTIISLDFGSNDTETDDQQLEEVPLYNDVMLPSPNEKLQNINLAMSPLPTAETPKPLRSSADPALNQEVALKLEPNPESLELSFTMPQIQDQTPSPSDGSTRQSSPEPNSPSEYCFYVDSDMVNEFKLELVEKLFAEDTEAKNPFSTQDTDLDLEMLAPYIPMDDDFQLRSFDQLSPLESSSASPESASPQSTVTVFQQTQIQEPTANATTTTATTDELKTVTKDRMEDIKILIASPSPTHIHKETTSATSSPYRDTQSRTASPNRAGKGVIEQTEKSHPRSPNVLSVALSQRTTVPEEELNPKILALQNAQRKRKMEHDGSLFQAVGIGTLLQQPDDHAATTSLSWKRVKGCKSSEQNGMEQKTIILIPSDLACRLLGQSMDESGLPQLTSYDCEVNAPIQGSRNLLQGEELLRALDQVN

`O=C(COc1ccc(C23CC4CC(CC(C4)C2)C3)cc1)Nc1cc(C(=O)O)ccc1O`: the IC50 in assay [1] worked out at 3.1 µM. Moreover, the GI50 with HeLa turned out to be 51.6 µM.

In assay [1], `O=C(COc1ccc(-c2ccccc2)cc1)Nc1cc(B(O)O)ccc1O` came in with an IC50 of over 100 µM. Also, in the assay on HeLa, the GI50 was 85.9 µM.

`O=C(COc1ccc(C2CCCCC2)cc1)Nc1cc(B(O)O)ccc1O`: half-maximal inhibition in assay [1] (IC50) was put at 84.8 µM. In the assay with HeLa, this molecule returned a GI50 of 29.2 µM.

Turning to `Cc1ccc(OCC(=O)Nc2cc(B(O)O)ccc2O)cc1`, the IC50 in assay [1] is over 100 µM. This molecule also gave a GI50 with HeLa of 25.7 µM.

`CC(C)(C)c1ccc(OCC(=O)Nc2cc(B(O)O)ccc2O)cc1` had an IC50 in assay [1] of 40.3 µM. Also, in the assay on HeLa, the GI50 stood at 21.3 µM.

In turn, `CCc1ccc(OCC(=O)Nc2cc(B(O)O)ccc2O)cc1` showed an IC50 in assay [1] of over 100 µM. Besides, the GI50 with HeLa was 14.9 µM.

The molecule `CC1(C)OB(c2ccc(O)c(NC(=O)COc3ccc(-c4ccccc4)cc3)c2)OC1(C)C` showed an IC50 in assay [1] of over 100 µM. In the assay with HeLa, this molecule showed a GI50 of 5.8 µM.

In assay [1], `CC1(C)OB(c2ccc(O)c(NC(=O)COc3ccc(C4CCCCC4)cc3)c2)OC1(C)C` returned an IC50 of 70.4 µM. Besides, the GI50 in the assay with HeLa came to 13.4 µM.

In turn, `O=C(COc1ccc(C23CC4CC(CC(C4)C2)C3)cc1)Nc1cc(B(O)O)ccc1O` came in with an IC50 in assay [1] of 4.6 µM. Further, halving of growth in the assay with HeLa (GI50) required 15.2 µM.

Consider `CC1(C)OB(c2ccc(O)c(NC(=O)COc3ccc(C45CC6CC(CC(C6)C4)C5)cc3)c2)OC1(C)C`, for which, in assay [1], the IC50 is 3.1 µM. In addition, the GI50 with HeLa amounted to 16 µM.

Molecule `Cc1ccc(OCC(=O)Nc2cc(B3OC(C)(C)C(C)(C)O3)ccc2O)cc1` yielded an IC50 in assay [1] of 90.6 µM. In the assay with HeLa, growth was halved (GI50) at 17.7 µM.

In turn, `CCc1ccc(OCC(=O)Nc2cc(B3OC(C)(C)C(C)(C)O3)ccc2O)cc1` showed an IC50 in assay [1] of 91.8 µM. Moreover, in the assay on HeLa, halving of growth (GI50) required 8.6 µM.

In assay [1], `CC(C)(C)c1ccc(OCC(=O)Nc2cc(B3OC(C)(C)C(C)(C)O3)ccc2O)cc1` yielded an IC50 of 35.3 µM. Also, the GI50 in the assay on HeLa worked out at 12.1 µM.

These data come from ChEMBL document CHEMBL1156864, “Boron-containing phenoxyacetanilide derivatives as hypoxia-inducible factor (HIF)-1alpha inhibitors” (Bioorg Med Chem Lett, 2010).
